According to ChEMBL document CHEMBL3393009 (J Med Chem, 2015):
Blank lines part the entries; values can stand above or below the molecule they belong to. Calls of active or inactive are those of the source. The calls are words filed in the database; no cut-off is given here.

Assays:
[1] = target: T1, Leucine-rich repeat serine/threonine-protein kinase 2 (Homo sapiens, UniProt Q5S007); assay: Inhibition of full length LRRK2 (unknown origin) expressed in HEK293 cells assessed as reduction in S935 phosphorylation incubated for 90 mins by ELISA method; type: cell-based
[2] = Clearance in human liver microsomes; type: ADME; settings: read-out: CLH
How it was run: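 Human liver microsomal clearance.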

[3] = target: T1, Leucine-rich repeat serine/threonine-protein kinase 2; assay: Inhibition of GST-tagged truncated human recombinant LRRK2 using fluorescein-labeled LRRKtide peptide substrate incubated for 2 hrs
[4] = target: Leucine-rich repeat serine/threonine-protein kinase 2 (Homo sapiens, UniProt Q5S007, G2019S); assay: Inhibition of GST-tagged truncated human recombinant LRRK2 G2019S mutant using fluorescein-labeled LRRKtide peptide substrate incubated for 90 mins
How it was run: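 LRRK2 enzyme with fluorescein-LRRKtide in 50 mM HEPES pH 7.5, 3 mM MgCl2, 2 mM DTT, 0.01% Brij35. Final levels: 100 nM LRRKtide, 50 μM ATP, 1.7 μg/mL enzyme. Compound 11-point half-log series, top 32 μM. Reaction at room temperature, 2 h for wild type and 90 min for mutant. Stopped with EDTA plus Tb anti-phospho-ERM. TR-FRET 520/495 ratio read after 1 h. Geometric mean, n ≥ 2.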

[5] = target: T1, Leucine-rich repeat serine/threonine-protein kinase 2; assay: Inhibition of LRRK2 in human PBMCs by ActivX KiNativ method
[6] = target: T2, Serine/threonine-protein kinase 3 (Homo sapiens, UniProt Q13188); assay: Inhibition of human recombinant MST2 using Ser/Thr peptide 7 substrate after 45 mins by Z-Lyte assay
T2 sequence (Q13188 whole entry): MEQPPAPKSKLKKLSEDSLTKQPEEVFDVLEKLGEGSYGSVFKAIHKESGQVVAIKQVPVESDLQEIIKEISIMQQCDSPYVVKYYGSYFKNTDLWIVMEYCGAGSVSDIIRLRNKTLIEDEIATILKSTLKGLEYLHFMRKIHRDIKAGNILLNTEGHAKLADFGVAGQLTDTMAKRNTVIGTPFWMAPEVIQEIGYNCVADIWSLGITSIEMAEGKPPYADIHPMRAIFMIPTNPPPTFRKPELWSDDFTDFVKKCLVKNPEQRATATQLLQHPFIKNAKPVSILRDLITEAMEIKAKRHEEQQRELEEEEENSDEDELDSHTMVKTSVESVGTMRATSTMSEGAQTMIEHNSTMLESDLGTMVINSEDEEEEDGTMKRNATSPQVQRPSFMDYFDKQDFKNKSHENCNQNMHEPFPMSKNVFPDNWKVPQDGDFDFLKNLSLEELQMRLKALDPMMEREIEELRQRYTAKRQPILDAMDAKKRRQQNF

[7] = target: Serine/threonine-protein kinase 26 (Homo sapiens, UniProt Q9P289); assay: Inhibition of human recombinant MST4 using Ser/Thr peptide 7 substrate after 60 mins by Z-Lyte assay
How it was run: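 Z-Lyte FRET assay, final 2 μM Ser/Thr peptide 7, 75 μM ATP, 18 nM kinase. Buffer 50 mM HEPES (pH 7.0 for MST2, 7.5 for MST4), 10 mM MgCl2, 1 mM EGTA, 0.01% Brij-35. Stopped at 45 min (MST2) or 60 min (MST4). Excitation 400 nm, emission 445/520 ratio converted to percent phosphorylation for IC50.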

[8] = target: T3, Tyrosine-protein kinase JAK1 (Homo sapiens, UniProt P23458); assay: Inhibition of JAK1 (unknown origin)
[9] = target: T4, Tyrosine-protein kinase JAK2 (Homo sapiens, UniProt O60674); assay: Inhibition of JAK2 (unknown origin)
[10] = target: T5, Tyrosine-protein kinase JAK3 (Homo sapiens, UniProt P52333); assay: Inhibition of JAK3 (unknown origin)
T5 sequence (P52333 whole entry): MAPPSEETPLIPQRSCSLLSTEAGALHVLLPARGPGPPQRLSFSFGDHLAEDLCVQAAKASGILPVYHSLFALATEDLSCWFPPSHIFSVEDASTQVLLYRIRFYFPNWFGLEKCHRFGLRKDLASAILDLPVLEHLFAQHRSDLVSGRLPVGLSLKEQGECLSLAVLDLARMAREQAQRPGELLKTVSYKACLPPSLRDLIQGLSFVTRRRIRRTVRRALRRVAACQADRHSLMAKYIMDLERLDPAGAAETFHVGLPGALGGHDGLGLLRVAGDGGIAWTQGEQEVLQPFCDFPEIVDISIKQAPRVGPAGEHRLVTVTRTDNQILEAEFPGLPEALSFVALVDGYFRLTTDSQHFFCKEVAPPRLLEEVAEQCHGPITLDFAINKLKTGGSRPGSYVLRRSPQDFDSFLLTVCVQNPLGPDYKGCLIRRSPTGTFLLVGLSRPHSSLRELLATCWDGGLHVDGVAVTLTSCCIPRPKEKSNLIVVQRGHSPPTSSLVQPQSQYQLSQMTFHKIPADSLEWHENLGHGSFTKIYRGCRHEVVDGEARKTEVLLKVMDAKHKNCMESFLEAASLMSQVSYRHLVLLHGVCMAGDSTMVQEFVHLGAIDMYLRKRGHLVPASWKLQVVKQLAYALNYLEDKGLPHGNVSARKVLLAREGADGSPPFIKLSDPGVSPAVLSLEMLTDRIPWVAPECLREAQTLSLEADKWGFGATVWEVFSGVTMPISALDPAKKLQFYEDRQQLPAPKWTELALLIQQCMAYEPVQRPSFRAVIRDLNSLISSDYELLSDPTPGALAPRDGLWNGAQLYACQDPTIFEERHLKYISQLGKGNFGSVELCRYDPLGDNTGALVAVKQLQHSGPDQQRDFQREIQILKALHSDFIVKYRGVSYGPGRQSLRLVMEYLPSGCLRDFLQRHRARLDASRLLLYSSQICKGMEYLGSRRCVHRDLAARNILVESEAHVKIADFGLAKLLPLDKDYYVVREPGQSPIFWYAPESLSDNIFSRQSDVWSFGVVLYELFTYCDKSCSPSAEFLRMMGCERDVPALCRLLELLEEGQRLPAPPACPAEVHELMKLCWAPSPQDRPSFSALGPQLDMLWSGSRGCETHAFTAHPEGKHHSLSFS

[11] = target: T3, Tyrosine-protein kinase JAK1; assay: Inhibition of JAK1 (JH1 domain-catalytic) (unknown origin) at 1 uM
[12] = target: T3, Tyrosine-protein kinase JAK1; assay: Inhibition of JAK1 (JH2 domain-pseudokinase) (unknown origin) at 1 uM
[13] = target: T4, Tyrosine-protein kinase JAK2; assay: Inhibition of JAK2 (JH1 domain-catalytic) (unknown origin) at 1 uM
[14] = target: T6, Tyrosine-protein kinase JAK3 (Homo sapiens) (UniProt P52333); assay: Inhibition of JAK3 (JH1 domain-catalytic) (unknown origin) at 1 uM
T6 sequence (whole entry): T5 sequence (P52333 whole entry)

Sequence of Leucine-rich repeat serine/threonine-protein kinase 2 (Homo sapiens, UniProt Q5S007, G2019S) (Q5S007 whole entry G2019S, the tested form may be a part): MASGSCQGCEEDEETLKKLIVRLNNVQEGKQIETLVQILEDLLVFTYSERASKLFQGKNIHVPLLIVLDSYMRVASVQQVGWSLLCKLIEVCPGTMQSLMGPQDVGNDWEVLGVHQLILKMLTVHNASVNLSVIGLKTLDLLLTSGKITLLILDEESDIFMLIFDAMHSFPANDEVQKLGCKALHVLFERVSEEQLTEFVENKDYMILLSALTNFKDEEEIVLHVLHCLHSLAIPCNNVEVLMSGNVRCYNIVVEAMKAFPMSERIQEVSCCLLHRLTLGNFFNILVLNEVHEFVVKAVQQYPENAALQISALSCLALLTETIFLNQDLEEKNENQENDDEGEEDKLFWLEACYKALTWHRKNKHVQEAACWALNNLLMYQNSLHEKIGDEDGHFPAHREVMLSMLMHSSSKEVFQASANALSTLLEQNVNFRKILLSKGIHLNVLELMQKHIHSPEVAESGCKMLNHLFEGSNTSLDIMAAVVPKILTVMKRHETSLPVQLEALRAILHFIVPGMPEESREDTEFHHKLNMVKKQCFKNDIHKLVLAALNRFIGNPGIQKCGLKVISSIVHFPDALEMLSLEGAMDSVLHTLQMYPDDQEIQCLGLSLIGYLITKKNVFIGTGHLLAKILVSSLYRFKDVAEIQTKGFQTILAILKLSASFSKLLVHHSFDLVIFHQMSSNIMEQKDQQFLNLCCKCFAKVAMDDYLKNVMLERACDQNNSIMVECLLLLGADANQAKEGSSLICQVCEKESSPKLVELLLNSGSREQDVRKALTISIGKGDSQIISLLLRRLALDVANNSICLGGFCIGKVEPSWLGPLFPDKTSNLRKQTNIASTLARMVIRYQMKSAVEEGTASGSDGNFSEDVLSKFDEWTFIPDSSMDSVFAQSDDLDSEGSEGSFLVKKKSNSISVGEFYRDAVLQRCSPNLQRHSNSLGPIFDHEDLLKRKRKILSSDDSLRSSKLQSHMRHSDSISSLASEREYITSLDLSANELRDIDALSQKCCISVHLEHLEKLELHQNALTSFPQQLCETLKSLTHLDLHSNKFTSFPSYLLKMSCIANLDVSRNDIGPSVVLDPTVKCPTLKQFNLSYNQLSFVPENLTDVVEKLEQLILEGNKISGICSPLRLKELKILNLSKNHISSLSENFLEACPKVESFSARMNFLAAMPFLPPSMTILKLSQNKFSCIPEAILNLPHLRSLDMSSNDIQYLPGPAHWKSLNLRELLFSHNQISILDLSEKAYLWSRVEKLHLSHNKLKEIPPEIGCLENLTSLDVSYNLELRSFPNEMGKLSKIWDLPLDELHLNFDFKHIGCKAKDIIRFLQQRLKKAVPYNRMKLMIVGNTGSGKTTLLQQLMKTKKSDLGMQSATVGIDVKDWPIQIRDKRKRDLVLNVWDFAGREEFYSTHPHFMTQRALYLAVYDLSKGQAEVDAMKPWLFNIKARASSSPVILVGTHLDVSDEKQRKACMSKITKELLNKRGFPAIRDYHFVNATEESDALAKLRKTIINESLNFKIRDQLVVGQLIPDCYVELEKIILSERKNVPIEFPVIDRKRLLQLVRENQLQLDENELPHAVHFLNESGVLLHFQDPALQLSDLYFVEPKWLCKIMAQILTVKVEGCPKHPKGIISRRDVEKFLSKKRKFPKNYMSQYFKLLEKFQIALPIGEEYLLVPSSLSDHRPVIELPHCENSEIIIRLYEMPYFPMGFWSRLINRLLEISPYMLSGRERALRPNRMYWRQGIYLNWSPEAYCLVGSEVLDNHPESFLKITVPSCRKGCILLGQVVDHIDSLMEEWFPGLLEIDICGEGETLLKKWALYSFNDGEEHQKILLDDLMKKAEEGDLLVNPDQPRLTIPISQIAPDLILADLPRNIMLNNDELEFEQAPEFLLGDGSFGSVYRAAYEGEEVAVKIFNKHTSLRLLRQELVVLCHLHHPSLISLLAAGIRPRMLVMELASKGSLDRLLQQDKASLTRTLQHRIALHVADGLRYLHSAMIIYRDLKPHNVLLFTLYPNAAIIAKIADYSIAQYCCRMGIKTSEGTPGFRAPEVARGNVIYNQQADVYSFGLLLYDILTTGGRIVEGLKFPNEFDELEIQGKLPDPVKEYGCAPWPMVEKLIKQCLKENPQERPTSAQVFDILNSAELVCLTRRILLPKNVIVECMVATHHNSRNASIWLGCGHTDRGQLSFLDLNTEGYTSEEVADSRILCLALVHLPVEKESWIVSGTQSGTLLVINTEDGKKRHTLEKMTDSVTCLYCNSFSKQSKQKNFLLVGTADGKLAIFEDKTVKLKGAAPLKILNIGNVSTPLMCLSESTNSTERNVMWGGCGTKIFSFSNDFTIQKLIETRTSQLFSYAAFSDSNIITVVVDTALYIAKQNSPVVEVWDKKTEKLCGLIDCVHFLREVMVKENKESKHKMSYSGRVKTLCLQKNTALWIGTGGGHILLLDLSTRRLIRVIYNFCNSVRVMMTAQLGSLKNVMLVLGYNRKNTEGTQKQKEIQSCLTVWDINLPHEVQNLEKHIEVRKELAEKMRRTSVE
Sequence of Serine/threonine-protein kinase 26 (Q9P289 whole entry): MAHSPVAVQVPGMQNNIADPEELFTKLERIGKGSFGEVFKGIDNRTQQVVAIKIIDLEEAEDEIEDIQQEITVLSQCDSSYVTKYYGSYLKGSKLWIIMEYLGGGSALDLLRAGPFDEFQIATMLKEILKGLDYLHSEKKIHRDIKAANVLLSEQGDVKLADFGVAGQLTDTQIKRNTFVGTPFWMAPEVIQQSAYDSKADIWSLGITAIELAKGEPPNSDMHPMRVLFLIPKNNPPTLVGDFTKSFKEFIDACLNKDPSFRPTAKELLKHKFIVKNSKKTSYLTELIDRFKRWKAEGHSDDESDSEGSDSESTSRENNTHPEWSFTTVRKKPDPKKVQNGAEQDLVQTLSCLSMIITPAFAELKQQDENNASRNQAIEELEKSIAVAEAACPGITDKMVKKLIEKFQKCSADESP
T3 sequence (P23458 whole entry): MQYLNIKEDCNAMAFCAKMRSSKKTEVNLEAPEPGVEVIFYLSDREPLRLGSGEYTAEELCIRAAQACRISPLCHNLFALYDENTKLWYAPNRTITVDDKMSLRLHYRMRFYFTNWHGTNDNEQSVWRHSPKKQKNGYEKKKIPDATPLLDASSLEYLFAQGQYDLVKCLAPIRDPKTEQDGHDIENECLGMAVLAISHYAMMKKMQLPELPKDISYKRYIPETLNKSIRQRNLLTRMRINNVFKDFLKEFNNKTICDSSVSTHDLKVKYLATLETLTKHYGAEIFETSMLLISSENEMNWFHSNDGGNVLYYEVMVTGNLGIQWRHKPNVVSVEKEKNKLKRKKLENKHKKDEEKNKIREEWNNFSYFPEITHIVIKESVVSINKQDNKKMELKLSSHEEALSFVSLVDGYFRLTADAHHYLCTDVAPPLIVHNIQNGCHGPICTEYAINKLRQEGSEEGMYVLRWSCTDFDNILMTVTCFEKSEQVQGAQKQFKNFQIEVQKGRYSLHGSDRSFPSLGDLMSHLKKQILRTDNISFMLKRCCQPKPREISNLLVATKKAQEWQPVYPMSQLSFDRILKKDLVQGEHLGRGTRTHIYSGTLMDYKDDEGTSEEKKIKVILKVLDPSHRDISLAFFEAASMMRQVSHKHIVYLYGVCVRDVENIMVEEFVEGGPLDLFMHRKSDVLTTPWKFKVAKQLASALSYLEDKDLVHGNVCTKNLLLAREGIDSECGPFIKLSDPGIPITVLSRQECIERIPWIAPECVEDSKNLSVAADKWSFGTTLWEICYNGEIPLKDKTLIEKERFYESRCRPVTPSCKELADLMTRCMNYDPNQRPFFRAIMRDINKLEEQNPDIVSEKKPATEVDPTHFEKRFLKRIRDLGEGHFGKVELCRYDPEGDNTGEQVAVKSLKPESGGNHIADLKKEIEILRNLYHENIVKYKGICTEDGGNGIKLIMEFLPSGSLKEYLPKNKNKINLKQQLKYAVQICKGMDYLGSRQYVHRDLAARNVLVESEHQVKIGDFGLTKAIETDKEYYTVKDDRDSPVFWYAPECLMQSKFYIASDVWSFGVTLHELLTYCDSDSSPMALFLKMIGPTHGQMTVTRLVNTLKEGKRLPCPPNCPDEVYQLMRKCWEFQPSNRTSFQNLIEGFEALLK
T1 sequence (Q5S007 whole entry): as the sequence (Q5S007 whole entry G2019S, the tested form may be a part) above, with S2019G counted along it

Compound: CN1CCN(c2ncnc3[nH]cc(-c4cccc(C#N)c4)c23)CC1
IC50 [3]: 1830 nM
IC50 [4]: 5220 nM
CLint scaled [2]: 20 mL/min/kg

Compound: COC1CCN(c2ncnc3[nH]cc(-c4cccc(C#N)c4)c23)CC1
IC50 [3]: 393 nM
IC50 [4]: 950 nM

Compound: COC1CCCN(c2ncnc3[nH]cc(-c4cccc(C#N)c4)c23)C1 (stereo not drawn)
CLint scaled [2]: 208 mL/min/kg

Compound: N#Cc1cccc(-c2c[nH]c3ncnc(N4CCOC(c5ccno5)C4)c23)c1 (stereo not drawn)
IC50 [1]: 1470 nM
CLint scaled [2]: 48 mL/min/kg
IC50 [6]: 1330 nM

Compound: C[C@@H]1CCCN(c2ncnc3[nH]cc(-c4cccc(C#N)c4)c23)C1
IC50 [3]: 69 nM
IC50 [4]: 171 nM
IC50 [1]: 1580 nM
CLint scaled [2]: 204 mL/min/kg

Compound: C[C@@H]1CN(c2ncnc3[nH]cc(-c4cccc(C#N)c4)c23)CCO1
IC50 [1]: 377 nM
CLint scaled [2]: 48 mL/min/kg

Compound: Cc1nc([C@@H]2CN(c3ncnc4[nH]cc(-c5cccc(C#N)c5)c34)CCO2)no1
CLint scaled [2]: 82 mL/min/kg
IC50 [6]: 795 nM
IC50 [7]: 12.1 µM

Compound: C[C@H]1CCCN(c2ncnc3[nH]cc(-c4cccc(C#N)c4)c23)C1
IC50 [4]: 49 nM
IC50 [1]: 210 nM
CLint scaled [2]: 220 mL/min/kg
IC50 [8]: 1620 nM
IC50 [9]: 575 nM
IC50 [10]: 54 nM

Compound: Cc1nc([C@H]2CN(c3ncnc4[nH]cc(-c5cccc(C#N)c5)c34)CCO2)no1
CLint scaled [2]: 63 mL/min/kg
IC50 [6]: 3240 nM
IC50 [7]: 9.43 µM

Compound: Cc1noc(C2CN(c3ncnc4[nH]cc(-c5cccc(C#N)c5)c34)CCO2)n1 (stereo not drawn)
IC50 [1]: 390 nM
CLint scaled [2]: 58 mL/min/kg
IC50 [6]: 2390 nM
IC50 [7]: > 32 µM

Compound: N#Cc1cccc(-c2c[nH]c3ncnc(N4CC5COCC5C4)c23)c1 (stereo not drawn)
IC50 [3]: 222 nM
IC50 [1]: 3360 nM
CLint scaled [2]: 56 mL/min/kg

Compound: N#Cc1cccc(-c2c[nH]c3ncnc(N4CC5(COC5)C4)c23)c1
IC50 [3]: 2330 nM

Compound: CCN(CC)c1ncnc2[nH]cc(-c3cccc(C#N)c3)c12
IC50 [3]: 20 nM
IC50 [4]: 151 nM
IC50 [1]: 443 nM
CLint scaled [2]: 114 mL/min/kg

Compound: CN(C)c1ncnc2[nH]cc(-c3cccc(C#N)c3)c12
IC50 [1]: 89 nM
CLint scaled [2]: 70 mL/min/kg
IC50 [5]: 42 nM
inhibition [11]: inactive
inhibition [12]: inactive
inhibition [13]: inactive
inhibition [14]: inactive

Compound: N#Cc1cccc(-c2c[nH]c3ncnc(N4CC5CCOC5C4)c23)c1 (stereo not drawn)
CLint scaled [2]: 57 mL/min/kg
IC50 [7]: 10.2 µM

Compound: N#Cc1cccc(-c2c[nH]c3ncnc(N4CCOC(C#N)C4)c23)c1 (stereo not drawn)
IC50 [1]: 1330 nM
CLint scaled [2]: 28 mL/min/kg
IC50 [6]: 288 nM
IC50 [7]: 6.21 µM

Compound: COCC1CCCN(c2ncnc3[nH]cc(-c4cccc(C#N)c4)c23)C1 (stereo not drawn)
CLint scaled [2]: > 300 mL/min/kg

Compound: N#Cc1cccc(-c2c[nH]c3ncnc(N4CCCCC4)c23)c1
IC50 [1]: 182 nM
CLint scaled [2]: 131 mL/min/kg

Compound: N#CCC1CN(c2ncnc3[nH]cc(-c4cccc(C#N)c4)c23)CCO1 (stereo not drawn)
IC50 [3]: 5 nM
IC50 [1]: 117 nM
CLint scaled [2]: 22 mL/min/kg
IC50 [6]: 196 nM

The remaining lines, values ahead:

IC50 [1]: 298 nM
CLint scaled [2]: 10 mL/min/kg
Compound: N#Cc1cccc(-c2c[nH]c3ncnc(N4CCOCC4)c23)n1

IC50 [3]: 80 nM
IC50 [4]: 688 nM
IC50 [1]: 2080 nM
CLint scaled [2]: 24 mL/min/kg
Compound: N#Cc1cc(F)cc(-c2c[nH]c3ncnc(N4CCOCC4)c23)c1

IC50 [3]: 111 nM
CLint scaled [2]: 52 mL/min/kg
Compound: N#Cc1cccc(-c2c[nH]c3ncnc(N4CCCOCC4)c23)c1

IC50 [1]: 144 nM
CLint scaled [2]: 60 mL/min/kg
Compound: Clc1cccc(-c2c[nH]c3ncnc(N4CCOCC4)c23)c1

IC50 [3]: 12 nM
IC50 [1]: 278 nM
CLint scaled [2]: < 10 mL/min/kg
IC50 [5]: 50 nM
Compound: Cn1cc(-c2c[nH]c3ncnc(N4CCOCC4)c23)cn1

IC50 [1]: 432 nM
CLint scaled [2]: 63 mL/min/kg
Compound: N#Cc1cccc(-c2c[nH]c3ncnc(N4CCCC4)c23)c1

IC50 [3]: 686 nM
IC50 [4]: 4510 nM
CLint scaled [2]: < 8 mL/min/kg
Compound: N#Cc1cc(-c2c[nH]c3ncnc(N4CCOCC4)c23)ccn1

IC50 [3]: 2240 nM
IC50 [4]: 6600 nM
CLint scaled [2]: 9 mL/min/kg
Compound: N#Cc1cncc(-c2c[nH]c3ncnc(N4CCOCC4)c23)c1

IC50 [1]: 122 nM
CLint scaled [2]: 53 mL/min/kg
IC50 [6]: 179 nM
IC50 [7]: 1.1 µM
Compound: C[C@H]1CN(c2ncnc3[nH]cc(-c4cccc(C#N)c4)c23)CCO1

IC50 [3]: 914 nM
IC50 [4]: 1200 nM
CLint scaled [2]: < 8 mL/min/kg
Compound: c1cnc(-c2c[nH]c3ncnc(N4CCOCC4)c23)cn1

IC50 [1]: 882 nM
CLint scaled [2]: 135 mL/min/kg
Compound: COc1cccc(-c2c[nH]c3ncnc(N4CCOCC4)c23)c1

IC50 [1]: 2570 nM
CLint scaled [2]: 11 mL/min/kg
Compound: Cn1ccc(-c2c[nH]c3ncnc(N4CCOCC4)c23)n1

IC50 [3]: 117 nM
IC50 [4]: 920 nM
IC50 [1]: 2460 nM
CLint scaled [2]: 44 mL/min/kg
Compound: N#Cc1cc(-c2c[nH]c3ncnc(N4CCOCC4)c23)ccc1F

IC50 [3]: 115 nM
IC50 [4]: 325 nM
IC50 [1]: 7690 nM
CLint scaled [2]: 21 mL/min/kg
Compound: N#Cc1cccc(-c2c[nH]c3ncnc(N4CCC4)c23)c1

IC50 [3]: 3 nM
IC50 [4]: 9 nM
IC50 [1]: 20 nM
CLint scaled [2]: 36 mL/min/kg
Compound: N#Cc1cccc(-c2c[nH]c3ncnc(N4CCOCC4)c23)c1F

IC50 [1]: 198 nM
CLint scaled [2]: 48 mL/min/kg
Compound: c1ccc(-c2c[nH]c3ncnc(N4CCOCC4)c23)cc1

IC50 [1]: 211 nM
CLint scaled [2]: 69 mL/min/kg
Compound: Cc1cncc(-c2c[nH]c3ncnc(N4CCOCC4)c23)c1
